Measurements published in publication PMC4103641 (Bioscience and Microflora, 2011).
Marks after values point to notes of the source that are not given here.

Columns and labels:
human fecal suspension = test: Metabolism of isoflavones by human fecal suspensions; assay type: in vitro ADME; settings: for 6HG detected after incubation / 6HGDG detected after incubation: substrate 6HGDG; for Daidzein detected after incubation: substrate Daidzein; for Genistein detected after incubation: substrate Genistein; for Glycitein detected after incubation: substrate Glycitein; for Tectorigenin detected after incubation: substrate Tectorigenin
[1] = Metabolism of isoflavones by homogenate of germfree mouse small intestine; assay type: in vitro ADME; settings: for Aglycone detected after incubation against compound added / Glycoside detected after incubation against compound added: 3 days; for Hydrolysis by homogenate of germfree mouse small intestine (in words): without bacterial activity; for Metabolized by incubation with germfree mouse small intestine (in words): 3 days anaerobically, both pH 5.0 and 7.4
How it was run: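 Upper small intestine from 14-week-old male germfree BALB/cA mice, homogenised anaerobically in 9 volumes BHI broth at pH 7.4 or 5.0. Test compound added from 5 mmol/l DMSO stock. Flavone internal standard added, then 5 extractions with equal-volume butanol, redissolved in 50% ethanol. Reversed-phase ODS HPLC (30 °C, acetonitrile/water/acetic acid gradient) with 260 nm diode-array detection. Values are % detected versus added.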

## O=c1c(-c2ccc(O)cc2)coc2cc(O[C@@H]3O[C@H](CO)[C@@H](O)[C@H](O)[C@H]3O)c(O[C@@H]3O[C@H](CO)[C@@H](O)[C@H](O)[C@H]3O)c(O)c12 [6HGDG, 6-hydroxygenistein 6,7-di-O-glucoside]
Human fecal suspension; incubation for 3 days
  Metabolism by human fecal bacteria (in words): completely metabolized
Human fecal suspension; incubation for 3 days, listed as 6-hydroxygenistein 6,7-di-O-glucoside
  Metabolism by human fecal bacteria (in words): highly metabolized
Human fecal suspension; six out of 10 samples
  6HGDG metabolized to its aglycone, 6HG: 9 to 56%
Human fecal suspension; Mix, mixture of 10 samples
  6HG detected after incubation: 0.0%
  6HGDG detected after incubation: 0.0%
Human fecal suspension; fecal sample no. 1
  6HG detected after incubation: 55.8%
  6HGDG detected after incubation: 0.0^a %
Human fecal suspension; fecal sample no. 2
  6HG detected after incubation: 40.8%
  6HGDG detected after incubation: 0.0%
Human fecal suspension; fecal sample no. 3
  6HG detected after incubation: 26.6%
  6HGDG detected after incubation: 0.0%
Human fecal suspension; fecal sample no. 4
  6HG detected after incubation: 28.4%
  6HGDG detected after incubation: 0.0%
Human fecal suspension; fecal sample no. 5
  6HG detected after incubation: 18.4%
  6HGDG detected after incubation: 0.0%
Human fecal suspension; fecal sample no. 6
  6HG detected after incubation: 8.7%
  6HGDG detected after incubation: 0.0%
Human fecal suspension; fecal sample no. 7
  6HG detected after incubation: 0.0%
  6HGDG detected after incubation: 0.0%
Human fecal suspension; fecal sample no. 8
  6HG detected after incubation: 0.0%
  6HGDG detected after incubation: 0.0%
Human fecal suspension; fecal sample no. 9
  6HG detected after incubation: 0.0%
  6HGDG detected after incubation: 0.0%
Human fecal suspension; fecal sample no. 10
  6HG detected after incubation: 0.0%
  6HGDG detected after incubation: 0.0%
[1]; pH 5.0
  Aglycone detected after incubation against compound added: 0.0%
  Glycoside detected after incubation against compound added: 99.4%
[1]; pH 7.4
  Aglycone detected after incubation against compound added: 0.0%
  Glycoside detected after incubation against compound added: 106.2^a %
[1]
  Hydrolysis by homogenate of germfree mouse small intestine (in words): not hydrolyzed

## O=c1c(-c2ccc(O)cc2)coc2cc(O)ccc12 [Daidzein, daidzein]
Human fecal suspension; Mix, mixture of 10 samples
  Daidzein detected after incubation: 30.1%
Human fecal suspension; fecal sample no. 1
  Daidzein detected after incubation: 84.5%
Human fecal suspension; fecal sample no. 2
  Daidzein detected after incubation: 90.8%
Human fecal suspension; fecal sample no. 3
  Daidzein detected after incubation: 60.3%
Human fecal suspension; fecal sample no. 4
  Daidzein detected after incubation: 96.4%
Human fecal suspension; fecal sample no. 5
  Daidzein detected after incubation: 8.0%
Human fecal suspension; fecal sample no. 6
  Daidzein detected after incubation: 0.0%
Human fecal suspension; fecal sample no. 7
  Daidzein detected after incubation: 62.6%
Human fecal suspension; fecal sample no. 8
  Daidzein detected after incubation: 13.9%
Human fecal suspension; fecal sample no. 9
  Daidzein detected after incubation: 81.4%
Human fecal suspension; fecal sample no. 10
  Daidzein detected after incubation: 8.4%
[1]; aglycone-form substrate
  Detected intact after incubation: More than 95%

## O=c1c(-c2ccc(O)cc2)coc2cc(O)cc(O)c12 [Genistein]
Human fecal suspension; 1 sample
  Detected as intact substrate: 70%
Human fecal suspension; 1 sample, incubation for 3 days
  Substrate metabolized: 94%
Human fecal suspension; 2 samples
  Found intact: more than 90%
Human fecal suspension; any incubates
  Metabolites detected, including 6HG and equol (in words): No metabolites
Human fecal suspension; mixed human feces
  Substrate metabolized (in words): completely
Human fecal suspension; Mix, mixture of 10 samples
  Genistein detected after incubation: 0.0%
Human fecal suspension; fecal sample no. 1
  Genistein detected after incubation: 70.9%
Human fecal suspension; fecal sample no. 2
  Genistein detected after incubation: 91.2%
Human fecal suspension; fecal sample no. 3
  Genistein detected after incubation: 99.0%
Human fecal suspension; fecal sample no. 4
  Genistein detected after incubation: 5.9%
Human fecal suspension; fecal sample no. 5
  Genistein detected after incubation: 0.0%
Human fecal suspension; fecal sample no. 6
  Genistein detected after incubation: 0.0%
Human fecal suspension; fecal sample no. 7
  Genistein detected after incubation: 0.0%
Human fecal suspension; fecal sample no. 8
  Genistein detected after incubation: 0.0%
Human fecal suspension; fecal sample no. 9
  Genistein detected after incubation: 0.0%
Human fecal suspension; fecal sample no. 10
  Genistein detected after incubation: 0.0%
[1]; aglycone-form substrate
  Detected intact after incubation: More than 95%

## O=c1c(-c2ccc(O)cc2)coc2cc(O[C@@H]3O[C@H](CO)[C@@H](O)[C@H](O)[C@H]3O)cc(O)c12 [Genistin]
[1]
  Metabolized by incubation with germfree mouse small intestine (in words): completely metabolized
  Hydrolysis by homogenate of germfree mouse small intestine (in words): highly hydrolyzed
[1]; pH 5.0
  Glycoside detected after incubation against compound added: 0.0%
[1]; pH 7.4
  Glycoside detected after incubation against compound added: 0.0%

## COc1cc2c(=O)c(-c3ccc(O)cc3)coc2cc1O [Glycitein, glycitein]
Human fecal suspension; all fecal samples including the mixed sample
  Substrate metabolized: At least 75%
Human fecal suspension; Mix, mixture of 10 samples
  Glycitein detected after incubation: 8.0%
Human fecal suspension; fecal sample no. 1
  Glycitein detected after incubation: 24.6^a %
Human fecal suspension; fecal sample no. 2
  Glycitein detected after incubation: 17.5%
Human fecal suspension; fecal sample no. 3
  Glycitein detected after incubation: 2.7%
Human fecal suspension; fecal sample no. 4
  Glycitein detected after incubation: 10.7%
Human fecal suspension; fecal sample no. 5
  Glycitein detected after incubation: 7.1%
Human fecal suspension; fecal sample no. 6
  Glycitein detected after incubation: 0.0%
Human fecal suspension; fecal sample no. 7
  Glycitein detected after incubation: 12.2%
Human fecal suspension; fecal sample no. 8
  Glycitein detected after incubation: 3.2%
Human fecal suspension; fecal sample no. 9
  Glycitein detected after incubation: 0.0%
Human fecal suspension; fecal sample no. 10
  Glycitein detected after incubation: 5.6%
[1]; aglycone-form substrate
  Substrate added that was resolved (in words): about a half

## COc1cc2c(=O)c(-c3ccc(O)cc3)coc2cc1O[C@@H]1O[C@H](CO)[C@@H](O)[C@H](O)[C@H]1O [Glycitin, glycitin]
[1]
  Glycitin metabolized detected as glycitein: about 65%
  Metabolized by incubation with germfree mouse small intestine (in words): completely metabolized
  Hydrolysis by homogenate of germfree mouse small intestine (in words): highly hydrolyzed
[1]; pH 5.0
  Aglycone detected after incubation against compound added: 65.5%
  Glycoside detected after incubation against compound added: 0.0%
[1]; pH 7.4
  Aglycone detected after incubation against compound added: 62.1%
  Glycoside detected after incubation against compound added: 0.0%

## COc1c(O[C@@H]2O[C@H](CO[C@@H]3OC[C@@H](O)[C@H](O)[C@H]3O)[C@@H](O)[C@H](O)[C@H]2O)cc2occ(-c3ccc(O)cc3)c(=O)c2c1O [TGXG, Tectorigenin 7-O-xylosylglucoside]
[1]; pH 5.0
  Substrate metabolized: More than 95%
  Aglycone detected after incubation against compound added: 97.1%
  Glycoside detected after incubation against compound added: 4.9%
[1]; pH 7.4
  Substrate metabolized: 40%
  Aglycone detected after incubation against compound added: 43.7%
  Glycoside detected after incubation against compound added: 60.7%
[1]
  Hydrolysis by homogenate of germfree mouse small intestine (in words): highly hydrolyzed

## COc1c(O[C@@H]2O[C@H](CO)[C@@H](O)[C@H](O)[C@H]2O)cc2occ(-c3ccc(O)cc3)c(=O)c2c1O [Tectoridin, tectoridin]
[1]
  Metabolized by incubation with germfree mouse small intestine (in words): completely metabolized
  Hydrolysis by homogenate of germfree mouse small intestine (in words): highly hydrolyzed
[1]; pH 5.0
  Glycoside detected after incubation against compound added: 0.0%
[1]; pH 7.4
  Glycoside detected after incubation against compound added: 0.0%

## COc1c(O)cc2occ(-c3ccc(O)cc3)c(=O)c2c1O [Tectorigenin, tectorigenin]
Human fecal suspension; 1 fecal sample
  Substrate metabolized (in words): about half
Human fecal suspension; 8 of 10 fecal samples
  Substrate metabolized (in words): metabolized completely
Human fecal suspension; mixed human feces
  Metabolite detected (in words): no metabolite was detected
  Substrate metabolized (in words): completely
Human fecal suspension; Mix, mixture of 10 samples
  Tectorigenin detected after incubation: 0.0%
Human fecal suspension; fecal sample no. 1
  Tectorigenin detected after incubation: 53.5%
Human fecal suspension; fecal sample no. 2
  Tectorigenin detected after incubation: 2.6%
Human fecal suspension; fecal sample no. 3
  Tectorigenin detected after incubation: 0.0%
Human fecal suspension; fecal sample no. 4
  Tectorigenin detected after incubation: 0.0%
Human fecal suspension; fecal sample no. 5
  Tectorigenin detected after incubation: 0.0%
Human fecal suspension; fecal sample no. 6
  Tectorigenin detected after incubation: 0.0%
Human fecal suspension; fecal sample no. 7
  Tectorigenin detected after incubation: 0.0%
Human fecal suspension; fecal sample no. 8
  Tectorigenin detected after incubation: 0.0%
Human fecal suspension; fecal sample no. 9
  Tectorigenin detected after incubation: 0.0%
Human fecal suspension; fecal sample no. 10
  Tectorigenin detected after incubation: 0.0%
[1]; aglycone-form substrate
  Detected intact after incubation: More than 95%
